Converted amounts (≈) assume the structure as drawn.
Experiments:
[1] = Inhibition of testosterone-5-alpha-reductase at 200 ug/mL
[2] = Displacement of [3H]DHT from 5-alpha-dihydrotestosterone receptor at 50 ug/mL
[3] = test system: Bacillus subtilis; assay: Antimicrobial activity against Bacillus subtilis after 48 hrs by agar plate dilution method; assay type: functional
How it was run: (§1)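 Strains cultured at 37 °C in soybean–casein digest broth; activity determined by agar plate dilution (described alongside broth microtiter dilution), read after 48 h incubation at 37 °C.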

[4] = test system: Staphylococcus epidermidis; assay: Antimicrobial activity against Staphylococcus epidermidis after 48 hrs by agar plate dilution method; assay type: functional; how it was run: as §1
[5] = Displacement of [3H]DHT from 5-alpha-dihydrotestosterone receptor at 100 ug/mL
[6] = test system: Cutibacterium acnes; assay: Antimicrobial activity against Propionibacterium acnes after 48 hrs by agar plate dilution method; assay type: functional; how it was run: as §1
[7] = Displacement of [3H]DHT from 5-alpha-dihydrotestosterone receptor at 200 ug/mL
[8] = Inhibition of testosterone-5-alpha-reductase at 100 ug/mL
[9] = test system: Staphylococcus aureus; assay: Antimicrobial activity against Staphylococcus aureus after 48 hrs by agar plate dilution method; assay type: functional; how it was run: as §1
[10] = Inhibition of testosterone-5-alpha-reductase at 50 ug/mL

Row | SMILES | inhibition [1] [%] | Activity [2] [%] | MIC [3] [µg/mL] | MIC [4] [µg/mL] | Activity [5] [%] | MIC [6] [µg/mL] | Activity [7] [%] | inhibition [8] [%] | MIC [9] [µg/mL] | inhibition [10] [%]
1 | C=C(C)C(CC=C(C)C)Cc1c(O)cc(O)c2c1O[C@H](c1ccc(O)cc1O)CC2=O (some centres not stated) | 94.2 | 80.3 | 2.5 (≈ 5.89 µM) | 10 (≈ 23.6 µM) | 85.8 | 10 (≈ 23.6 µM) | 90.1 | 86.4 | 2.5 (≈ 5.89 µM) | 51.4
2 | C=C(C)C(CC=C(C)C)Cc1c(O)cc(O)c2c1O[C@H](c1ccccc1O)CC2=O (some centres not stated) | 77.3 | 60.1 | 2.5 (≈ 6.12 µM) | 5 (≈ 12.2 µM) | 89.3 | 10 (≈ 24.5 µM) | 89.6 | 51.4 | 5 (≈ 12.2 µM) | 21.9
3 | C=C(C)C(CC=C(C)C)Cc1c(O)cc(OC)c2c1O[C@H](c1ccc(O)cc1OC)CC2=O (some centres not stated) | 94.7 | 73.7 | 2.5 (≈ 5.52 µM) | 10 (≈ 22.1 µM) | 58.9 | 25 (≈ 55.2 µM) | 58.4 | 79.3 | 2.5 (≈ 5.52 µM) | 34.1
4 | C=C(C)C(CC=C(C)C)Cc1c(O)cc(OC)c2c1O[C@H](c1ccc(O)cc1O)[C@@H](O)C2=O (some centres not stated) | 85.1 | 60.2 | – | – | 81.4 | – | 84.2 | 50.9 | – | 14
5 | C=C(C)C(CCC(C)(C)O)Cc1c(O)cc(O)c2c1O[C@H](c1ccc(O)cc1O)CC2=O (some centres not stated) | 82.2 | 43.9 | – | – | 75.4 | – | 83 | 41.3 | – | 3.5
6 | C=C(C)C(CCC(C)(C)O)Cc1c(O)cc(OC)c2c1O[C@H](c1ccc(O)cc1O)CC2=O (some centres not stated) | 11.9 | 15.5 | – | – | 27.9 | – | 65.8 | -0.2 | – | -1
7 | C=C(C)[C@H](CCC(C)(C)O)Cc1c(O)cc(O)c2c1O[C@H](c1ccccc1O)CC2=O | 95.4 | 35 | – | – | 84.9 | – | 89.2 | 54.8 | – | 3.2
8 | CC1(C)C=Cc2c(ccc3c2OC[C@@H](c2ccc(O)cc2O)C3)O1 | – | 63.2 | – | – | 88.2 | – | – | 84.3 | – | 32.5
9 | COc1cc(C2CC(=O)c3c(O)cc(O)c(CC=C(C)C)c3O2)c(O)cc1O (racemic) [KUSHENOL W] | – | – | 10 (≈ 25.9 µM) | – | – | – | – | – | 10 (≈ 25.9 µM) | –
10 | C=C(C)C(CC=C(C)C)Cc1c(O)cc(OC)c2c1O[C@H](c1ccc(O)cc1O)CC2=O (some centres not stated) [KURARINONE] | 93.8 | 61.1 | 2.5 (≈ 5.7 µM) | – | 89.2 | – | 88 | 40.5 | 2.5 (≈ 5.7 µM) | 0.7
11 | CC(C)=CCC(Cc1c(O)cc(O)c2c1O[C@H](c1ccc(O)cc1O)CC2=O)C(C)CO (some centres not stated) [KUSHENOL Q] | 88.5 | 66.1 | 5 (≈ 11.3 µM) | – | 82.4 | – | 92.7 | 34.8 | 5 (≈ 11.3 µM) | 0.9
12 | C=C(C)C(CC=C(C)C)Cc1c(O)cc(OC)c2c1O[C@H](c1ccccc1O)CC2=O (some centres not stated) [KUSHENOL R] | 73.5 | 27.3 | 2.5 (≈ 5.92 µM) | 5 (≈ 11.8 µM) | 67.5 | 10 (≈ 23.7 µM) | 82.4 | 23.6 | 5 (≈ 11.8 µM) | 4.1
13 | CC(C)=CCc1c(O)cc(O)c2c1O[C@H](c1ccccc1O)CC2=O [KUSHENOL S] | 37.4 | 37.8 | 5 (≈ 14.7 µM) | – | 47.7 | – | 70 | 22.9 | 5 (≈ 14.7 µM) | 7.3
14 | C=C(C)C(CC=C(C)C)Cc1c(O)cc(OC)c2c1O[C@H](c1ccc(O)cc1)CC2=O (some centres not stated) [KUSHENOL U] | 84.4 | 52.6 | 10 (≈ 23.7 µM) | 10 (≈ 23.7 µM) | 85.1 | 10 (≈ 23.7 µM) | 96.9 | 50.3 | 10 (≈ 23.7 µM) | 7.4
15 | COc1cc([C@@H]2CC(=O)c3c(cc(O)c(CC=C(C)C)c3O)O2)c(O)cc1O [KUSHENOL V] | – | – | 10 (≈ 25.9 µM) | – | – | – | – | – | 10 (≈ 25.9 µM) | –
16 | C=C(C)C(CC=C(C)C)Cc1c(O)cc(O)c2c1O[C@H](c1ccc(O)cc1O)[C@@H](O)C2=O (some centres not stated) [KUSHENOL X] | 96.4 | 68.9 | 10 (≈ 22.7 µM) | – | 90.5 | – | 88.6 | 84.5 | 10 (≈ 22.7 µM) | 30.9
17 | CC(C)=CCc1c(O)cc(O)c2c1O[C@H](c1ccc(O)cc1O)CC2=O [LEACHIANONE G] | 89.9 | 74.2 | 2.5 (≈ 7.02 µM) | – | 84.8 | – | 94.5 | 80.5 | 5 (≈ 14 µM) | 25.3

From ChEMBL document CHEMBL1144146, “Antibacterial and antiandrogen flavonoids from Sophora flavescens” (1999)
